The text below walks through data of ChEMBL document CHEMBL1122048, “Adriamycin analogues. Preparation of 9,10-anhydrodaunorubicin, 9,10-anhydroadriamycin, and some related compounds” (1982).

The structures appear in SMILES notation. A value given as a limit tells only on which side of the number the result lay.

For the experiment, the system named is CCRF-CEM. The experiment can be described thus: In vitro growth inhibitory activity against CCRF-CEM (human lymphoblastic leukemic) cells. The format is functional. As to conditions: read-out: ID50 (the source's name). Put shortly:
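Human lymphoblastic leukemia CCRF-CEM cultures exposed to drug for 48 h. The value is the concentration inhibiting culture growth by 50% relative to untreated controls.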
Turning to `COc1cccc2c1C(=O)c1c(O)c3c(c(O)c1C2=O)C[C@@](O)(C(C)=O)C[C@@H]3O[C@H]1C[C@H](N)[C@H](O)[C@H](C)O1` [DAUNORUBICIN], the IC50 turned out to be 40 nM.

Regarding `COc1cccc2c1C(=O)c1c(O)c3c(c(O)c1C2=O)C[C@@H](C(C)=O)CC3`, the IC50 was over 10000 nM.

Regarding `COc1ccc(C(OCC(=O)C2=Cc3c(O)c4c(c(O)c3[C@@H](OC3CC(N)C(O)C(C)O3)C2)C(=O)c2c(OC)cccc2C4=O)(c2ccccc2)c2ccccc2)cc1` (stereo partly drawn), the IC50 was over 5000 nM.

Take `COc1cccc2c1C(=O)c1c(O)c3c(c(O)c1C2=O)C=C(C(=O)CO)C[C@@H]3OC1CC(N)C(O)C(C)O1` (stereo partly drawn): the IC50 came out at 2310 nM.

For the compound `COc1cccc2c1C(=O)c1c(O)c3c(c(O)c1C2=O)C=C(C(C)=O)CC3`, the IC50 is over 10000 nM.

For the compound `COc1ccc(C(OCC(=O)C2=Cc3c(O)c4c(c(O)c3[C@@H](OC3CC(NC(=O)C(F)(F)F)C(O)C(C)O3)C2)C(=O)c2c(OC)cccc2C4=O)(c2ccccc2)c2ccccc2)cc1` (stereo partly drawn), the IC50 is over 5000 nM.

Take `COc1cccc2c1C(=O)c1c(O)c3c(c(O)c1C2=O)C=C(C(C)=O)C[C@@H]3OC1CC(NC(=O)C(F)(F)F)C(O)C(C)O1` (stereo partly drawn): the IC50 was determined as 2560 nM.

On to `CCCCC(=O)OCC(=O)[C@@H]1Cc2c(O)c3c(c(O)c2[C@@H](OC2CC(NC(=O)C(F)(F)F)C(O)C(C)O2)C1)C(=O)c1c(OC)cccc1C3=O` (stereo partly drawn), for which the IC50 came to 4710 nM.

For `CCCCC(=O)OCC(=O)C1=Cc2c(O)c3c(c(O)c2[C@@H](OC2CC(NC(=O)C(F)(F)F)C(O)C(C)O2)C1)C(=O)c1c(OC)cccc1C3=O` (stereo partly drawn), the IC50 turned out to be 2700 nM.

In the case of `COc1cccc2c1C(=O)c1c(O)c3c(c(O)c1C2=O)C=C(C(C)=O)C[C@@H]3O`, the IC50 worked out at 10000 nM.

Consider `COc1cccc2c1C(=O)c1c(O)c3c(c(O)c1C2=O)CC(C(C)=O)C[C@@H]3OC1CC(NC(=O)C(F)(F)F)C(O)C(C)O1` (stereo partly drawn), for which the IC50 turned out to be 3950 nM.

Take `CCCCC(=O)OCC(=O)[C@]1(O)Cc2c(O)c3c(c(O)c2[C@@H](OC2CC(NC(=O)C(F)(F)F)C(O)C(C)O2)C1)C(=O)c1c(OC)cccc1C3=O` (stereo partly drawn): the IC50 amounted to 230 nM.

Regarding `COc1cccc2c1C(=O)c1c(O)c3c(c(O)c1C2=O)C[C@@](O)(C(=O)CO)C[C@@H]3O[C@H]1C[C@H](N)[C@H](O)[C@H](C)O1` [DOXORUBICIN], the IC50 amounted to 66 nM.
